≈ marks a conversion by molar mass, not a printed value.
tested on: Klebsiella pneumoniae; test: Antibacterial activity against gram-negative Klebsiella pneumoniae KP457 harboring blacTX-M-15 extended spectrum beta-lactamase gene by CLSI method; assay type: functional
In short: (§1)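 CLSI broth microdilution MIC in fresh cation-adjusted Mueller Hinton broth, supplemented with defibrinated horse blood where appropriate. Compounds serially diluted in sterile deionized water. Runs accepted when comparator antibiotics against ATCC quality-control strains fell within recommended ranges.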

First: CN(C)[C@@H]1C(O)=C(C(N)=O)C(=O)[C@@]2(O)C(O)=C3C(=O)c4c(O)cc([C@@H]5CCCN5)c(F)c4C[C@H]3C[C@@H]12
Second: CC1CCN(C)C1c1cc(O)c2c(c1C(F)(F)F)C[C@H]1C[C@H]3[C@H](N(C)C)C(O)=C(C(N)=O)C(=O)[C@@]3(O)C(O)=C1C2=O (stereo not given in full)
The MIC of the first is 8-fold lower: 0.5 mg/L (≈ 0.997 µM) for the first, 4 mg/L (≈ 6.9 µM) for the second.

tested on: Enterobacter cloacae; test: Antibacterial activity against gram-negative Enterobacter cloacae EC1603 harboring tet(A) by CLSI method; assay type: functional; in short: as §1

First: CN(C)[C@@H]1C(O)=C(C(N)=O)C(=O)[C@@]2(O)C(O)=C3C(=O)c4c(O)cc([C@@H]5CCCN5)c(F)c4C[C@H]3C[C@@H]12
Second: CC1CCN(C)C1c1cc(O)c2c(c1C(F)(F)F)C[C@H]1C[C@H]3[C@H](N(C)C)C(O)=C(C(N)=O)C(=O)[C@@]3(O)C(O)=C1C2=O (stereo not given in full)
The MIC of the first is 16-fold higher: 32 mg/L (≈ 63.8 µM) for the first, 2 mg/L (≈ 3.45 µM) for the second.

tested on: Staphylococcus aureus; test: Antibacterial activity against gram-positive Staphylococcus aureus SA158 harboring tet(K) by CLSI method; assay type: functional; in short: as §1

First: CN(C)[C@@H]1C(O)=C(C(N)=O)C(=O)[C@@]2(O)C(O)=C3C(=O)c4c(O)cc([C@@H]5CCCN5)c(F)c4C[C@H]3C[C@@H]12
Second: CC1CCN(C)C1c1cc(O)c2c(c1C(F)(F)F)C[C@H]1C[C@H]3[C@H](N(C)C)C(O)=C(C(N)=O)C(=O)[C@@]3(O)C(O)=C1C2=O (stereo not given in full)
The MIC of the first is 4-fold higher: 0.125 mg/L (≈ 0.249 µM) for the first, 0.0312 mg/L (≈ 0.0538 µM) for the second.

tested on: Burkholderia cenocepacia; test: Antibacterial activity against gram-negative Burkholderia cenocepacia BC240 by CLSI method; assay type: functional
In short: (§2)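 Defibrinated horse blood added where appropriate. Compounds serially diluted in sterile deionized water. Strains from ATCC unless otherwise noted. Runs accepted when comparator antibiotics fell within QC ranges for ATCC quality control strains.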

Going from `CN(C)[C@@H]1C(O)=C(C(N)=O)C(=O)[C@@]2(O)C(O)=C3C(=O)c4c(O)cc([C@@H]5CCCN5)c(F)c4C[C@H]3C[C@@H]12` to `CC1CCN(C)C1c1cc(O)c2c(c1C(F)(F)F)C[C@H]1C[C@H]3[C@H](N(C)C)C(O)=C(C(N)=O)C(=O)[C@@]3(O)C(O)=C1C2=O` (stereo not given in full), the MIC falls from greater than 32 mg/L to 16 mg/L (≈ 27.6 µM).

tested on: Enterococcus faecalis; test: Antibacterial activity against gram-positive Enterococcus faecalis EFs327 harboring tet(M) by CLSI method; assay type: functional; in short: as §1

First: CN(C)[C@@H]1C(O)=C(C(N)=O)C(=O)[C@@]2(O)C(O)=C3C(=O)c4c(O)cc([C@@H]5CCCN5)c(F)c4C[C@H]3C[C@@H]12
Second: CC1CCN(C)C1c1cc(O)c2c(c1C(F)(F)F)C[C@H]1C[C@H]3[C@H](N(C)C)C(O)=C(C(N)=O)C(=O)[C@@]3(O)C(O)=C1C2=O (stereo not given in full)
The MIC of the first is 8-fold higher: 32 mg/L (≈ 63.8 µM) for the first, 4 mg/L (≈ 6.9 µM) for the second.

tested on: Streptococcus pneumoniae; test: Antibacterial activity against gram-positive Streptococcus pneumoniae SP160 harboring tet(M) by CLSI method; assay type: functional; in short: as §1

Compared with `CN(C)[C@@H]1C(O)=C(C(N)=O)C(=O)[C@@]2(O)C(O)=C3C(=O)c4c(O)cc([C@@H]5CCCN5)c(F)c4C[C@H]3C[C@@H]12`, `CC1CCN(C)C1c1cc(O)c2c(c1C(F)(F)F)C[C@H]1C[C@H]3[C@H](N(C)C)C(O)=C(C(N)=O)C(=O)[C@@]3(O)C(O)=C1C2=O` (stereo not given in full) is lower in MIC: 1 mg/L (≈ 1.99 µM) for the first, no more than 0.0156 mg/L for the second.

tested on: Escherichia coli; test: Antibacterial activity against gram-negative Escherichia coli EC107 by CLSI method; assay type: functional
In short: as §2, with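 “Broth microdilution MIC per CLSI in cation-adjusted Mueller Hinton broth, prepared fresh and held at 4 °C. Defibrinated” for “Defibrinated”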

Going from `CN(C)[C@@H]1C(O)=C(C(N)=O)C(=O)[C@@]2(O)C(O)=C3C(=O)c4c(O)cc([C@@H]5CCCN5)c(F)c4C[C@H]3C[C@@H]12` to `CC1CCN(C)C1c1cc(O)c2c(c1C(F)(F)F)C[C@H]1C[C@H]3[C@H](N(C)C)C(O)=C(C(N)=O)C(=O)[C@@]3(O)C(O)=C1C2=O` (stereo not given in full), the MIC falls from 0.125 mg/L (≈ 0.249 µM) to 0.0625 mg/L (≈ 0.108 µM) (2-fold).

tested on: Staphylococcus aureus; test: Antibacterial activity against gram-positive Staphylococcus aureus SA101 by CLSI method; assay type: functional
In short: as §2, with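 “Broth microdilution MIC per CLSI in cation-adjusted Mueller Hinton broth, prepared fresh and held at 4 °C. Defibrinated” for “Defibrinated”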

`CN(C)[C@@H]1C(O)=C(C(N)=O)C(=O)[C@@]2(O)C(O)=C3C(=O)c4c(O)cc([C@@H]5CCCN5)c(F)c4C[C@H]3C[C@@H]12` and `CC1CCN(C)C1c1cc(O)c2c(c1C(F)(F)F)C[C@H]1C[C@H]3[C@H](N(C)C)C(O)=C(C(N)=O)C(=O)[C@@]3(O)C(O)=C1C2=O` (stereo not given in full) are the same in MIC: 0.5 mg/L (≈ 0.997 µM) for the first, 0.5 mg/L (≈ 0.863 µM) for the second.

tested on: Staphylococcus aureus; test: Antibacterial activity against gram-positive Staphylococcus aureus SA161 harboring tet(M) by CLSI method; assay type: functional; in short: as §1

Compared with `CN(C)[C@@H]1C(O)=C(C(N)=O)C(=O)[C@@]2(O)C(O)=C3C(=O)c4c(O)cc([C@@H]5CCCN5)c(F)c4C[C@H]3C[C@@H]12`, `CC1CCN(C)C1c1cc(O)c2c(c1C(F)(F)F)C[C@H]1C[C@H]3[C@H](N(C)C)C(O)=C(C(N)=O)C(=O)[C@@]3(O)C(O)=C1C2=O` (stereo not given in full) is lower in MIC: greater than 32 mg/L for the first, 4 mg/L (≈ 6.9 µM) for the second.

tested on: Stenotrophomonas maltophilia; test: Antibacterial activity against gram-negative Stenotrophomonas maltophilia SM256 by CLSI method; assay type: functional
In short: as §2, with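 “Broth microdilution MIC per CLSI in cation-adjusted Mueller Hinton broth, prepared fresh and held at 4 °C. Defibrinated” for “Defibrinated”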

First: CN(C)[C@@H]1C(O)=C(C(N)=O)C(=O)[C@@]2(O)C(O)=C3C(=O)c4c(O)cc([C@@H]5CCCN5)c(F)c4C[C@H]3C[C@@H]12
Second: CC1CCN(C)C1c1cc(O)c2c(c1C(F)(F)F)C[C@H]1C[C@H]3[C@H](N(C)C)C(O)=C(C(N)=O)C(=O)[C@@]3(O)C(O)=C1C2=O (stereo not given in full)
The MIC of the first is 8-fold higher: 8 mg/L (≈ 16 µM) for the first, 1 mg/L (≈ 1.73 µM) for the second.

tested on: Enterococcus faecium; test: Antibacterial activity against gram-positive Enterococcus faecium EFm404 harboring tet(M) by CLSI method; assay type: functional; in short: as §1

Compared with `CN(C)[C@@H]1C(O)=C(C(N)=O)C(=O)[C@@]2(O)C(O)=C3C(=O)c4c(O)cc([C@@H]5CCCN5)c(F)c4C[C@H]3C[C@@H]12`, `CC1CCN(C)C1c1cc(O)c2c(c1C(F)(F)F)C[C@H]1C[C@H]3[C@H](N(C)C)C(O)=C(C(N)=O)C(=O)[C@@]3(O)C(O)=C1C2=O` (stereo not given in full) is 2-fold lower in MIC: 4 mg/L (≈ 7.98 µM) for the first, 2 mg/L (≈ 3.45 µM) for the second.

tested on: Escherichia coli; test: Antibacterial activity against gram-negative Escherichia coli EC155 harboring tet(A) by CLSI method; assay type: functional; in short: as §1

Compared with `CN(C)[C@@H]1C(O)=C(C(N)=O)C(=O)[C@@]2(O)C(O)=C3C(=O)c4c(O)cc([C@@H]5CCCN5)c(F)c4C[C@H]3C[C@@H]12`, `CC1CCN(C)C1c1cc(O)c2c(c1C(F)(F)F)C[C@H]1C[C@H]3[C@H](N(C)C)C(O)=C(C(N)=O)C(=O)[C@@]3(O)C(O)=C1C2=O` (stereo not given in full) is 8-fold lower in MIC: 16 mg/L (≈ 31.9 µM) for the first, 2 mg/L (≈ 3.45 µM) for the second.

tested on: Acinetobacter baumannii; test: Antibacterial activity against gram-negative Acinetobacter baumannii AB250 by CLSI method; assay type: functional
In short: as §2, with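 “Broth microdilution MIC per CLSI in cation-adjusted Mueller Hinton broth, prepared fresh and held at 4 °C. Defibrinated” for “Defibrinated”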

First: CN(C)[C@@H]1C(O)=C(C(N)=O)C(=O)[C@@]2(O)C(O)=C3C(=O)c4c(O)cc([C@@H]5CCCN5)c(F)c4C[C@H]3C[C@@H]12
Second: CC1CCN(C)C1c1cc(O)c2c(c1C(F)(F)F)C[C@H]1C[C@H]3[C@H](N(C)C)C(O)=C(C(N)=O)C(=O)[C@@]3(O)C(O)=C1C2=O (stereo not given in full)
The MIC of the first is 4-fold higher: 32 mg/L (≈ 63.8 µM) for the first, 8 mg/L (≈ 13.8 µM) for the second.

tested on: Pseudomonas aeruginosa; test: Antibacterial activity against gram-negative Pseudomonas aeruginosa PA555 by CLSI method; assay type: functional
In short: as §2, with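 “Broth microdilution MIC per CLSI in cation-adjusted Mueller Hinton broth, prepared fresh and held at 4 °C. Defibrinated” for “Defibrinated”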

Going from `CN(C)[C@@H]1C(O)=C(C(N)=O)C(=O)[C@@]2(O)C(O)=C3C(=O)c4c(O)cc([C@@H]5CCCN5)c(F)c4C[C@H]3C[C@@H]12` to `CC1CCN(C)C1c1cc(O)c2c(c1C(F)(F)F)C[C@H]1C[C@H]3[C@H](N(C)C)C(O)=C(C(N)=O)C(=O)[C@@]3(O)C(O)=C1C2=O` (stereo not given in full), the MIC rises from 8 mg/L (≈ 16 µM) to 32 mg/L (≈ 55.2 µM) (4-fold).

tested on: Proteus mirabilis; test: Antibacterial activity against gram-negative Proteus mirabilis PM385 by CLSI method; assay type: functional
In short: as §2, with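 “Broth microdilution MIC per CLSI in cation-adjusted Mueller Hinton broth, prepared fresh and held at 4 °C. Defibrinated” for “Defibrinated”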

Compared with `CN(C)[C@@H]1C(O)=C(C(N)=O)C(=O)[C@@]2(O)C(O)=C3C(=O)c4c(O)cc([C@@H]5CCCN5)c(F)c4C[C@H]3C[C@@H]12`, `CC1CCN(C)C1c1cc(O)c2c(c1C(F)(F)F)C[C@H]1C[C@H]3[C@H](N(C)C)C(O)=C(C(N)=O)C(=O)[C@@]3(O)C(O)=C1C2=O` (stereo not given in full) is 32-fold higher in MIC: 0.25 mg/L (≈ 0.498 µM) for the first, 8 mg/L (≈ 13.8 µM) for the second.
